In brackets after ≈: the same amount, converted by molar mass. Values belong to the molecule of their own block, whether it stands above or below them.
Assays:
[1] = target: JAK1 (Homo sapiens, UniProt P23458); settings: biochemical assays; cited from earlier work
[2] = tested on: IL-13-induced STAT6 phosphorylation in human CD14+ monocytes; assay: IL-13-induced STAT6 phosphorylation in monocytes; assay type: cell-based; settings: Monocyte, read-out: IC50, IL-13, STAT6
In short: (§1)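 PBMCs were isolated by density gradient from healthy human donor blood, sometimes enriched for lymphocytes or monocytes, and rested. Cells were preincubated with serially diluted test compound (DMSO vehicle), then stimulated with the relevant cytokine. They were fixed (formaldehyde), permeabilized and stained for phospho-STAT, with isotype-control gates and surface-marker cell gating. Flow cytometry gave % phospho-STAT+ cells. Inhibition was calculated versus vehicle-treated stimulated cells to derive IC50.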

[3] = tested on: IL-12-induced STAT4 phosphorylation in human CD3+ T cells and CD56+ NK cells; assay: IL-12-induced STAT4 phosphorylation, flow cytometry; assay type: cell-based; settings: T-cell, read-out: IC50, IL-12, STAT4
In short: as §1

[4] = tested on: STAT5b phosphorylation; assay: pSTAT5b in whole lung homogenate, OVA-challenged rats; assay type: in vivo, rat; settings: IT dosing, 2 hours after OVA challenge, vs OVA/vehicle
In short: (§2)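 In the OVA-sensitized, OVA-challenged rat model, test compound was given IT 1 h before challenge. Post-caval lung lobes taken 2 h after challenge were powderized in liquid nitrogen and lysed in buffer with protease/phosphatase inhibitors. Protein was measured by Bradford assay. Lysate (10 µg protein) was run on MSD phospho-STAT3/STAT5a/STAT5b/Akt(T308) plates, and blank-subtracted electrochemiluminescence was read.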

[5] = Thermodynamic solubility, pH 7.4; assay type: physicochemical
[6] = Caco-2 permeability, pH 6.5; assay type: in vitro ADME; settings: human, Caco-2, pH 6.5
[7] = Kinetic solubility, pH 6.8; assay type: physicochemical; settings: pH 6.8, aqueous buffer, kinetic from dmso stock
[8] = tested on: NF-κB; assay: NF-κB p65 analysis in lung tissue, OVA rat model; assay type: in vivo; settings: lung tissue 2 hours after OVA challenge
In short: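 In the OVA-sensitized, OVA-challenged rat model, test compound was given IT 1 h before challenge. Lungs were powderized 2 h after challenge and nuclear extracts prepared with a nuclear extraction kit. Nuclear extract (10 µg) was assayed for NF-κB p65 activation by TransAm ELISA-type assay.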

[9] = tested on: IFNα-induced STAT1 phosphorylation in human T cells or monocytes; assay: IFNα-induced STAT1 phosphorylation, flow cytometry; assay type: cell-based; settings: read-out: IC50, IFNα, STAT1
In short: as §1

[10] = Lung and plasma PK after single intratracheal dose in treatment-naïve rats; assay type: in vivo; settings: rat
In short: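 Treatment-naïve rats were given a single IT dose, at a lung-deposited dose of 52 or 30 µg/kg depending on compound. Plasma and lungs were sampled at 0.03, 0.5, 2, 6, 8 and 24 h, three animals per time point. Post-caval lobes were bead-homogenized in Ringer's solution. Samples were protein-precipitated with acetonitrile containing 0.2% formic acid and internal standard, then analysed by LC-MS/MS.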

[11] = tested on: phosphorylated STAT3-positive cell nuclei; assay: pSTAT3 immunohistochemistry of lung sections, OVA-challenged rats; assay type: in vivo, rat; settings: OVA/AZD4604 1 mg/kg versus OVA/vehicle
[12] = tested on: OVA-challenged rats; assay: Airway and lung inflammation in OVA-induced rat model of asthma; assay type: in vivo; settings: IT
In short: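 Rats sensitized IP with OVA (100 µg/rat) in aluminium/magnesium hydroxide on days 0, 14, 21 and challenged day 28 with 1% aerosolized OVA for 30 min. Test compound was given IT under isoflurane at 1 mL/kg, 1 h before challenge (100–3000 µg/kg). BAL (2 × 3 mL RPMI) was taken 24 h post-challenge. Leukocytes were counted automatically, with differentials from Wright-stained cytospins; n=7–10/group.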

[13] = tested on: TSLP-induced production of CCL17 in human CD14+ monocytes; assay: TSLP-induced CCL17 release in monocytes; assay type: cell-based; settings: Monocyte, read-out: IC50, TSLP, CCL17
In short: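 Human monocytes were taken from PBMCs isolated by density gradient from healthy donor blood. They were preincubated with serially diluted test compound (DMSO vehicle), then stimulated with recombinant TSLP. Supernatants were collected by brief centrifugation, and released CCL17 was quantified by ELISA or MSD U-plex immunoassay. Reduction versus vehicle-treated stimulated cells gave IC50.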

[14] = tested on: IL-2-induced STAT5 phosphorylation in human T cells; assay: IL-2-induced STAT5 phosphorylation in human T cells, flow cytometry; assay type: cell-based; settings: T-cell, read-out: IC50, IL-2, STAT5 (human)
In short: as §1

[15] = tested on: pAkt; assay: pAkt analysis in lung tissue, OVA rat model; assay type: in vivo; settings: lung tissue 2 hours after OVA challenge
In short: as §2

[16] = target: T1, JAK3 (Homo sapiens, UniProt P52333); assay: JAK3 enzymatic assay, 1 mM ATP; assay type: biochemical
T1 sequence (P52333 1-1124): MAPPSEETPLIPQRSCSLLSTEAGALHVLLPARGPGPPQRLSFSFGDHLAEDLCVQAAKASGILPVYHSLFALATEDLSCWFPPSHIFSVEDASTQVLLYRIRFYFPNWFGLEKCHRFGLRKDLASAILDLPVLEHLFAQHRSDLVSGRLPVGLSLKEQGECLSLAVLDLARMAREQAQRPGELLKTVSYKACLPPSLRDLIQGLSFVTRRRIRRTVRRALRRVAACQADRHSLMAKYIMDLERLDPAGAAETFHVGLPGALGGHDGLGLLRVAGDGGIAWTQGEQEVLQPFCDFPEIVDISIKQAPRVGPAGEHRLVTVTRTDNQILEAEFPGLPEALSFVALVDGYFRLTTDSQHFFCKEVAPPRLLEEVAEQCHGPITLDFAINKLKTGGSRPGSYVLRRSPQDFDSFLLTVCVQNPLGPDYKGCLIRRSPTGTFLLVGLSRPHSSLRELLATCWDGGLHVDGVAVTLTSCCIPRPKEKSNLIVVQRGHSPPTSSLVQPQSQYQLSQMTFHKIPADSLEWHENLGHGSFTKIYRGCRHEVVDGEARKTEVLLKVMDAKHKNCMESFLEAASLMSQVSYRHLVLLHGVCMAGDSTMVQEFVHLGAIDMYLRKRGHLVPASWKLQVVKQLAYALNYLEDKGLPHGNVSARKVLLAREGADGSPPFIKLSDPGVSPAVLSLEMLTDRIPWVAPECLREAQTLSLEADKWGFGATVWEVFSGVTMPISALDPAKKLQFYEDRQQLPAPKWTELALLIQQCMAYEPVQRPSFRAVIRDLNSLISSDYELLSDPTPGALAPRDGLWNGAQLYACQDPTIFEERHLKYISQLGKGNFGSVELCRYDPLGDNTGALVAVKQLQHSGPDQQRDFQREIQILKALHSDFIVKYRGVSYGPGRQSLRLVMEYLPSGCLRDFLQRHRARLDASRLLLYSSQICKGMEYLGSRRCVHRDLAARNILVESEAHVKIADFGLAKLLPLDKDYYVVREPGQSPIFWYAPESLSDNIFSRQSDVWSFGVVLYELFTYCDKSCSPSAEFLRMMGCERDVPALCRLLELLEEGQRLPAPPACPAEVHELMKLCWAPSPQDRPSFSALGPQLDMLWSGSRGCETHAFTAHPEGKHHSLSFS

[17] = Basic pKa, measured; assay type: physicochemical
[18] = tested on: STAT3 phosphorylation; assay: pSTAT3 in whole lung homogenate, OVA-challenged rats; assay type: in vivo, rat; settings: IT dosing, 2 hours after OVA challenge, vs OVA/vehicle
In short: as §2

[19] = In vivo plasma PK after IV dosing in rats; settings: rat
In short: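 Rats received a single IV bolus of test compound, at 1.0 or 0.5 mg/kg depending on compound; n=2. Plasma was then sampled to derive clearance, steady-state volume of distribution and terminal half-life.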

[20] = In vitro rat plasma protein binding; assay type: in vitro ADME
[21] = tested on: IL-4-induced STAT6 phosphorylation in human CD4+ T cells; assay: IL-4-induced STAT6 phosphorylation, flow cytometry; assay type: cell-based; settings: read-out: IC50, IL-4, STAT6
In short: as §1

[22] = tested on: STAT5a phosphorylation; assay: pSTAT5a in whole lung homogenate, OVA-challenged rats; assay type: in vivo, rat; settings: IT dosing, 2 hours after OVA challenge, vs OVA/vehicle
In short: as §2

Sequence of JAK1 (P23458 whole entry): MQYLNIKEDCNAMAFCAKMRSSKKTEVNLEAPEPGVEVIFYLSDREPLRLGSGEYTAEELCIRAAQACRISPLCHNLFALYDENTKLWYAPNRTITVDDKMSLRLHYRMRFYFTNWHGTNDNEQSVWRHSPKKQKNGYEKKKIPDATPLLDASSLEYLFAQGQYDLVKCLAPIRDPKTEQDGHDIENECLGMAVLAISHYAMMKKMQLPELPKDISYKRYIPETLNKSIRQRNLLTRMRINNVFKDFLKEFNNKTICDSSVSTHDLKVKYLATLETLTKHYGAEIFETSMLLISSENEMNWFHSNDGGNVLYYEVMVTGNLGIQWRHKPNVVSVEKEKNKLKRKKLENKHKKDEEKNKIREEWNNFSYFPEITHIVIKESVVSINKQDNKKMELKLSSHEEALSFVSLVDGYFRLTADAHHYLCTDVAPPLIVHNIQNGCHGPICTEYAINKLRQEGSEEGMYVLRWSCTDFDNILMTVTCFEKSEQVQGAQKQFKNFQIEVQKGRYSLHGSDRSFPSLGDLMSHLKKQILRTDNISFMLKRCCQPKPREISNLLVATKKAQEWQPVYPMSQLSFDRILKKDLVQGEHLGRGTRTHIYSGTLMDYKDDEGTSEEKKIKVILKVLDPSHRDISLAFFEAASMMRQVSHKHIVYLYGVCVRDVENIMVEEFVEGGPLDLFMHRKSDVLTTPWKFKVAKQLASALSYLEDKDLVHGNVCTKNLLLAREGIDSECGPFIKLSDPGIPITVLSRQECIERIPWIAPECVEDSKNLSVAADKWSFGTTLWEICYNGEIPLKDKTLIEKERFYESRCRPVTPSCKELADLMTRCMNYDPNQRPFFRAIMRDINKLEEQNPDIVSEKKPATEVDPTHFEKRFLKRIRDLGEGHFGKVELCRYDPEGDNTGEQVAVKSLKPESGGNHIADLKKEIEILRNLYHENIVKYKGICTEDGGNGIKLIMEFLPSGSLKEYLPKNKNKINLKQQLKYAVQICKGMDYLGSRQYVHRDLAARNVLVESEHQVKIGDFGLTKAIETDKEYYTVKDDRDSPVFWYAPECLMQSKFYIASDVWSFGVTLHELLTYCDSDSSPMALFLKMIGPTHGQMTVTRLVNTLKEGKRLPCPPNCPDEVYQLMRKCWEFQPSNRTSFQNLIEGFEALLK

Compound: CN(CCC#N)C1CCN(C(=O)Cn2cc(NC(=O)c3cnn4cccnc34)c(-c3cc(Cl)ccc3OC(F)F)n2)CC1 [GDC-0214]
increased selectivity for JAK1 over JAK2 [1]: twofold

Compound: CN(CCC#N)C1CCN(C(=O)Cn2cc(NC(=O)c3cnn4cccnc34)c(-c3cc(Cl)ccc3OC(F)F)n2)CC1 [iJak-381]
increased selectivity for JAK1 over JAK2 [1]: sixfold

IC50 [2]: 23.1 nM
IC50 [3]: 98 nM
solubility thermodynamic [5]: 6.6 µM (≈ 3.96 µg/mL)
Papp [6]: 6.7 ×10⁻⁶ cm/s
solubility kinetic [7]: 18 µM (≈ 10.8 µg/mL)
IC50 [9]: 1.2 nM
proportion of the dose remaining in whole lung tissue 24 hours after administration ([10]; IT, assuming 100% lung deposition): 0.3%
half-life ([10]; lung, inhaled or intranasal): ~300 min
half-life ([10]; lung, other: intratracheal): 300 min
half-life ([10]; plasma, inhaled or intranasal): ~300 min
IC50 [13]: 57 nM
IC50 [14]: 21 nM
IC50 [16]: > 10 µM
pKa [17]: 7.9
Vd [19]: 9.9 L/kg
clearance [19]: 33 mL/min/kg
half-life [19]: 252 min
In vitro rat plasma protein binding, % free [20]: 10.4 % free
IC50 [21]: 16.9 nM
Compound: COC[C@H](C(=O)Nc1cccc2c(-c3nc(Nc4cccc(S(C)(=O)=O)c4F)ncc3F)c[nH]c12)N1CCN(C)CC1 [AZD4604]
STAT5b phosphorylation in whole lung homogenates [4]: dose-dependently inhibited
effect on NF-κB [8]: no significant effect
proportion of phosphorylated STAT3-positive cell nuclei in endothelium and bronchial epithelium ([11]; P < 0.01): significantly reduced
proportion of phosphorylated STAT3-positive cell nuclei in the alveolar epithelium ([11]; P < 0.05): significantly reduced
eosinophil numbers in BALF ([12]; 24 hours after OVA challenge, vs OVA/vehicle): numerically reduced
eosinophil numbers in lung tissue ([12]; 24 hours after OVA challenge, vs vehicle, to levels seen in saline-challenged animals): reduced
cytokines eotaxin and IL-1β in BALF ([12]; vs OVA/vehicle): numerically lowered
levels of lymphocytes, neutrophils, and macrophages in BALF ([12]; vs OVA/vehicle): numerically lowered
effect on pAkt [15]: no significant effect
STAT3 phosphorylation in whole lung homogenates [18]: dose-dependently inhibited
STAT5a phosphorylation in whole lung homogenates [22]: dose-dependently inhibited

From article PMC9441147 (Drug Design, Development and Therapy, 2022)
